# Published values collected from several papers.
# Lines come from different studies, so protocols differ.
# Effect on: cell growth or viability
Compound,cell line,test,setting,quantity,result
CN(C)c1ccc(C(=C2C=CC(=[N+](C)C)C=C2)c2ccc(N(C)C)cc2)cc1,GISTT1,resazurin,72 h,IC50,0.52 µM
O=C1CCc2c(O)cccc2C(=O)Nc2ccccc21,L6,,,IC50,210 µM
CC[C@@]1(O)C(=O)OCc2c1cc1n(c2=O)Cc2cc3ccccc3nc2-1,CNSSF-539,SRB,48 h,GI50,10 nM
O=C1Nc2ccc(C(=O)N3CCOCC3)cc2C(=O)CCc2ccccc21,L6,,,IC50,> 270 µM
CC(=O)Nc1cccc(-n2c(=O)n(C3CC3)c(=O)c3c(Nc4ccc(I)cc4F)n(C)c(=O)c(C)c32)c1,SW1417,resazurin,"6.25 nM, 72 h",viability,71.8%
CC(=O)O[C@H]1C(=O)[C@@]2(C)[C@H]([C@H](OC(=O)c3ccccc3)[C@]3(O)C[C@H](OC(=O)[C@H](O)[C@@H](NC(=O)c4ccccc4)c4ccccc4)C(C)=C1C3(C)C)[C@]1(OC(C)=O)CO[C@@H]1C[C@@H]2O,GISTT1,resazurin,72 h,IC50,0.21 µM
CN(C)CCCn1c2c(c3ccncc3c1=O)C(=O)c1ccccc1-2,CNSSF-539,SRB,,GI50,708 nM
O=C1CCc2ccccc2C(=O)c2ccccc2N1,L6,,,IC50,230 µM
CC[C@@]1(O)C(=O)OCc2c1cc1n(c2=O)Cc2cc3c(CN(C)C)c(O)ccc3nc2-1,GISTT1,resazurin,72 h,IC50,0.08 µM
CCc1cc(CN2CCc3cc(OS(N)(=O)=O)c(OC)cc3C2)cc(CC)c1CC,CNSSF-539,SRB,,GI50,916 nM
Cc1cc2c(cc1N1C(=O)c3cccc4c(CCCO)ccc(c34)C1=O)n(C)c(=O)n2C (racemic),MDA-MB-453,resazurin,,GI50,> 10000 nM
COc1cc2c(cc1O)CCN(Cc1cc(Cl)c(OC)c(OC)c1)C2,CNSSF-539,SRB,,GI50,365 nM
CN1C(=O)c2ccccc2CCC(=O)c2ccccc21,L6,,,IC50,> 380 µM
